Data on 15 compounds can be found in ChEMBL document CHEMBL1153770, “Chemical constituents of Heteroplexis micocephala” (J Nat Prod, 2009).

Each structure is given as a SMILES string. Calls of active or inactive are those of the source. The calls are words filed in the database; no cut-off is given here.

One assay concerns PC-12. Put plainly: Neuroprotective activity against glutamate-induced rat PC12 cell death at 10 uM pretreated for 24 hrs before glutamate challenge after 24 hrs by MTT assay. The format is functional, cell-based.
Assay [1] addresses T1, Tyrosine-protein phosphatase non-receptor type 1 (Homo sapiens) (UniProt P18031).
T1 sequence (whole entry): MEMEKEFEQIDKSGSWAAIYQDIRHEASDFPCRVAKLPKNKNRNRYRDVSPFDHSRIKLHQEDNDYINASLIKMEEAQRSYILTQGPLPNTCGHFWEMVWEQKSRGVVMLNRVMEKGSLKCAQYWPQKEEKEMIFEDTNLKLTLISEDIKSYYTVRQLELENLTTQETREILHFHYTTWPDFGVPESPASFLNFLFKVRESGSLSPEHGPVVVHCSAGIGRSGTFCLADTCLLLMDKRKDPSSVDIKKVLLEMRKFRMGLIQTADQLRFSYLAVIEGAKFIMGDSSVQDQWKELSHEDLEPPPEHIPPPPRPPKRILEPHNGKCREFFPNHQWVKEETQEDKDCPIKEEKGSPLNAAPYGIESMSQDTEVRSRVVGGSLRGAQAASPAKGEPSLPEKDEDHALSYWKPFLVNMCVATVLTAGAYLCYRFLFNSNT
Put plainly: Inhibition of GST-tagged human recombinant PTP1B assessed as paranitrophenol accumulation at 10 uM after 10 mins by spectrophotometry.

The test system of another assay is A2780. The experiment in a line: Cytotoxicity against human A2780 cells after 96 hrs by MTT assay. The format is functional, cell-based. (Formazan colour is commonly taken as a measure of viable cells.)
For another assay, the system named is Liver microsomes. Put plainly: Antioxidant activity in rat liver microsomes assessed as inhibition of Fe(2+)-cystine-induced lipid peroxidation at 10 uM pretreated for 15 mins before Fe2+ challenge after 15 mins by TBA assay. The note with it: Microsome. The format is functional. For orientation: Liver microsomes are vesicles of endoplasmic reticulum, rich in cytochrome P450 enzymes.

Assay [2] concerns Human immunodeficiency virus 1. Put plainly: Antiviral activity against HIV1 NL4-3 co-transfected with VSV glycoprotein plasmid in human 293T cells after 48 hrs by luciferase reporter gene assay. In kind it is functional, organism-based. The method, boiled down:
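Env-deficient pNL4-3.luc.R-E- HIV-1 vector pseudotyped with VSV-G, made by co-transfecting 293T cells, quantified by p24 ELISA and diluted to 0.2 ng p24/mL. Target 293T cells were seeded at 6 × 10^4 per well one day before infection. Compounds were preincubated with cells 15 min before adding virus, with a solvent-only blank. Cells were lysed 48 h post-infection.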
For orientation: In a reporter assay the amount or activity of a reporter protein is the signal.

For another assay, the species on record is Rattus norvegicus. Put plainly: Antiinflammatory activity in rat PMNCs assessed as inhibition of platelet activating factor-induced beta-glucuronidase release at 10 uM treated 15 mins before PAF challenge after 10 mins. The format is functional.
The mark [3] stands for this setting: Homo sapiens, A2780, 96 h, read-out: IC50.
Setting [4] is: Human immunodeficiency virus 1, NL4-3, HEK-293T, 48 h, read-out: IC50.

On to `CC(C)=C[C@@H]1OC(=O)[C@H](/C=C/C/C(C)=C/CCC2=CC(=O)OC2)[C@@H]1O` [HETEROPLEXISOLIDE D], for which the outcome (in the assay on PC-12; in assay [1]; with Liver microsomes; in the assay listed under Rattus norvegicus) was inactive. Also, the IC50 (usually the point on the concentration scale where inhibition reaches its midpoint) was 4370 nM in the assay on A2780 (setting [3]) and “Not Active” in assay [2] (293t).
In the case of `CC(=O)CC/C=C1\C[C@@H](C=C(C)C)OC1=O` [HETEROPLEXISOLIDE E], the result (with PC-12; in assay [1]; with Liver microsomes; in the assay filed under Rattus norvegicus) was inactive. Further, the IC50 entry (with A2780 (a2780); in assay [2] (293t)) was “Not Active” in each case.
With `CC(C)=C[C@@H]1OC(=O)/C(=C/CC/C(C)=C/CCC2=CC(=O)OC2)[C@@H]1O` [HETEROPLEXISOLIDE C], the result (in the assay with PC-12; in assay [1]; with Liver microsomes; in the assay filed under Rattus norvegicus) was inactive. The IC50 entry (in the assay with A2780 (a2780); in assay [2] (293t)) was “Not Active” in each case.
For the compound `COc1ccc(C(C)=O)cc1C(=O)CC(C)(C)O`, the outcome (in the assay on PC-12; in assay [1]; in the assay on Liver microsomes; in the assay listed under Rattus norvegicus) was inactive. Further, the IC50 result (in the assay with A2780 (a2780); in assay [2] (293t)) was “Not Active” each time.
With `C/C=C(/C)C(=O)OC/C=C/c1cc(OC)c(OC(=O)/C(C)=C\C)c(OC)c1`, the result (in the assay with PC-12; in assay [1]; in the assay on Liver microsomes; in the assay listed under Rattus norvegicus) was inactive. Further, the IC50 entry was “Not Active” with A2780 (a2780) and 4040 nM in assay [2] (setting [4]).
In the case of `C/C1=C/CC(C)(C)[C@@H]2CC[C@](C)(O)/C2=C/C1=O`, the outcome (in the assay on PC-12; in assay [1]; in the assay with Liver microsomes; in the assay listed under Rattus norvegicus) was inactive. For the same compound, the IC50 result (in the assay with A2780 (a2780); in assay [2] (293t)) was “Not Active” in each case.
As to `C/C=C(/C)C(=O)OC/C=C/c1cc(OC)c(OC(=O)[C@@H](C)CC)c(OC)c1`, the outcome (in the assay with PC-12; in assay [1]; in the assay with Liver microsomes; in the assay filed under Rattus norvegicus) was inactive. Moreover, the IC50 result (with A2780 (a2780); in assay [2] (293t)) was “Not Active” throughout.
Regarding `C/C=C(/C)C(=O)OC/C=C/c1cc(OC)c(OC)c(OC)c1`, the result (with PC-12; in assay [1]; in the assay on Liver microsomes; in the assay listed under Rattus norvegicus) was inactive. Also, the IC50 result (with A2780 (a2780); in assay [2] (293t)) was “Not Active” throughout.
On to `CC(C)=C[C@@H]1C/C(=C\CC/C(C)=C/CCC2=CC(=O)OC2)C(=O)O1` [HETEROPLEXISOLIDE A], for which the outcome (in the assay with PC-12; in assay [1]; in the assay with Liver microsomes; in the assay listed under Rattus norvegicus) was inactive. Further, the IC50 result (with A2780 (a2780); in assay [2] (293t)) was “Not Active” each time.
`CC[C@@]1(O)C(=O)OCc2c1cc1n(c2=O)Cc2cc3ccccc3nc2-1` [CAMPTOTHECIN]: in the assay with A2780 (setting [3]), the IC50 is 280 nM.
For `C/C1=C/CC(C)(C)[C@@H]2CC[C@@](C)(O)/C2=C/C1=O`, the result (in the assay on PC-12; in assay [1]; in the assay with Liver microsomes; in the assay listed under Rattus norvegicus) was inactive. For the same compound, the concentration for half-maximal inhibition (IC50) entry (in the assay on A2780 (a2780); in assay [2] (293t)) was “Not Active” throughout.
`CCOC(C)(C)CC(=O)c1cc(C(C)=O)ccc1OC`: the outcome (in the assay with PC-12; in assay [1]; in the assay with Liver microsomes; in the assay filed under Rattus norvegicus) was inactive. For the same compound, the IC50 entry (in the assay on A2780 (a2780); in assay [2] (293t)) was “Not Active” in each case.
`Cc1cn([C@H]2C[C@H](N=[N+]=[N-])[C@@H](CO)O2)c(=O)[nH]c1=O` [ZIDOVUDINE]: the IC50 in assay [2] (setting [4]) was found to be 48 nM.
Take `C[C@]12C[C@@H](c3ccoc3)OC(=O)[C@@H]1CC[C@@]13COC(=O)[C@@H]1C=CC(=O)[C@H]23` [8-EPIRHYNCHOSPERIN A]: the result (in the assay with PC-12; in assay [1]; in the assay with Liver microsomes; in the assay listed under Rattus norvegicus) was inactive. Further, the IC50 result (in the assay on A2780 (a2780); in assay [2] (293t)) was “Not Active” in each case.
With `C=C(CC/C=C1\C[C@@H](C=C(C)C)OC1=O)C(O)CCC1=CC(=O)OC1` (stereo not given in full) [HETEROPLEXISOLIDE B], the outcome (in the assay with PC-12; in assay [1]; with Liver microsomes; in the assay filed under Rattus norvegicus) was inactive. The IC50 entry (in the assay on A2780 (a2780); in assay [2] (293t)) was “Not Active” each time.
